Converted amounts (≈) assume the structure as drawn. The source made the active and inactive calls.

The results in this text go back to ChEMBL document CHEMBL1921735, “Antibacterial optimization of 4-aminothiazolyl analogues of the natural product GE2270 A: identification of the cycloalkylcarboxylic acids” (J Med Chem, 2011).

In one assay the test system is Enterococcus faecium. The assay can be described thus: Antibacterial activity against Enterococcus faecium 7130724 by CLSI M07-A8 method. Format: functional. Summed up:
(§1)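 Broth microdilution MIC run per CLSI M07-A8 (2009).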

The subject of a further assay is Streptococcus pyogenes. The assay can be described thus: Antibacterial activity against Streptococcus pyogenes ATCC BAA-595 by CLSI M07-A8 method. Format: functional. Summed up:
as §1

In a further assay the test system is Enterococcus faecalis. The assay can be described thus: Antibacterial activity against Enterococcus faecalis ATCC 29212 by CLSI M07-A8 method. Format: functional. The gist of the method:
as §1

The subject of a further assay is Streptococcus pneumoniae. The assay can be described thus: Antibacterial activity against Streptococcus pneumoniae by CLSI M07-A8 method. The format is functional, organism-based. Summed up:
as §1

The test system of assay [1] is Staphylococcus aureus. The assay is described as follows: Antibacterial activity against methicillin-resistant Staphylococcus aureus isolate A4.018 by CLSI M07-A8 method. The format is functional.
Assay [2] has as its system Staphylococcus aureus. The assay is described as follows: Antibacterial activity against GE2270-A-resistant Staphylococcus aureus harboring tufA G258D mutant gene by CLSI M07-A8 method. Format: functional.

In general, MIC refers to the smallest concentration in the dilution series that meets the test's criterion for growth inhibition. Turning to `CNC(=O)C[C@@H]1NC(=O)c2csc(n2)-c2ccc(-c3nc(NC(=O)[C@H]4CC[C@@H](C(=O)O)CC4)cs3)nc2-c2csc(n2)-c2csc(n2)[C@H]([C@@H](O)c2ccccc2)NC(=O)CNC(=O)c2nc(sc2COC)[C@H](C(C)C)NC(=O)c2nc1sc2C`, the minimum inhibitory concentration (MIC) in the assay with Enterococcus faecium was 0.25 µg/mL (≈ 0.2 µM); in the assay with Streptococcus pyogenes, 4 µg/mL (≈ 3.2 µM); with Enterococcus faecalis, 0.125 µg/mL (≈ 0.1 µM); against Staphylococcus aureus [1], 0.25 µg/mL (≈ 0.2 µM). Also, the outcome with Streptococcus pneumoniae was Active.

In the case of `CNC(=O)C[C@@H]1NC(=O)c2csc(n2)-c2ccc(-c3nc(NC(=O)CC(=O)O)cs3)nc2-c2csc(n2)-c2csc(n2)[C@H]([C@@H](O)c2ccccc2)NC(=O)CNC(=O)c2nc(sc2COC)[C@H](C(C)C)NC(=O)c2nc1sc2C`, the MIC in the assay on Enterococcus faecium is 2 µg/mL (≈ 1.69 µM); against Streptococcus pyogenes, 8 µg/mL (≈ 6.77 µM); against Enterococcus faecalis it was 1 µg/mL (≈ 0.846 µM); in the assay on Staphylococcus aureus [1], 1 µg/mL (≈ 0.846 µM). Further, the result with Streptococcus pneumoniae was Active. Besides, the result in the assay on Staphylococcus aureus [2] was inactive.

For the compound `CNC(=O)C[C@@H]1NC(=O)c2csc(n2)-c2ccc(-c3nc(NC(=O)O[C@H]4C[C@H](C(=O)O)C4)cs3)nc2-c2csc(n2)-c2csc(n2)[C@H]([C@@H](O)c2ccccc2)NC(=O)CNC(=O)c2nc(sc2COC)[C@H](C(C)C)NC(=O)c2nc1sc2C`, the minimal inhibitory concentration (MIC) against Enterococcus faecium amounted to 0.06 µg/mL (≈ 0.0484 µM); against Streptococcus pyogenes, 2 µg/mL (≈ 1.61 µM); in the assay on Enterococcus faecalis, 0.06 µg/mL (≈ 0.0484 µM); in the assay with Staphylococcus aureus [1], 0.125 µg/mL (≈ 0.101 µM). In the assay with Streptococcus pneumoniae, the result was Active.

Take `CNC(=O)C[C@@H]1NC(=O)c2csc(n2)-c2ccc(-c3nc(NC(=O)c4ccnc(C(=O)O)c4)cs3)nc2-c2csc(n2)-c2csc(n2)[C@H]([C@@H](O)c2ccccc2)NC(=O)CNC(=O)c2nc(sc2COC)[C@H](C(C)C)NC(=O)c2nc1sc2C`: the MIC against Enterococcus faecium is 8 µg/mL (≈ 6.42 µM); against Streptococcus pyogenes it was greater than 32 µg/mL; in the assay with Enterococcus faecalis, 2 µg/mL (≈ 1.61 µM); in the assay on Staphylococcus aureus [1], 8 µg/mL (≈ 6.42 µM). The outcome with Streptococcus pneumoniae was Active.

Regarding `CNC(=O)C[C@@H]1NC(=O)c2csc(n2)-c2ccc(-c3nc(NC(=O)OCCN4CCOCC4)cs3)nc2-c2csc(n2)-c2csc(n2)[C@H]([C@@H](O)c2ccccc2)NC(=O)CNC(=O)c2nc(sc2COC)[C@H](C(C)C)NC(=O)c2nc1sc2C`, the MIC is 0.5 µg/mL (≈ 0.399 µM) in the assay on Enterococcus faecium, greater than 32 µg/mL against Streptococcus pyogenes, 0.5 µg/mL (≈ 0.399 µM) in the assay with Enterococcus faecalis and 1 µg/mL (≈ 0.798 µM) in the assay with Staphylococcus aureus [1]. The result in the assay on Streptococcus pneumoniae was Active. The result with Staphylococcus aureus [2] was inactive.

For `CNC(=O)C[C@@H]1NC(=O)c2csc(n2)-c2ccc(-c3nc(NC(=O)OCCC[C@H](N)C(=O)O)cs3)nc2-c2csc(n2)-c2csc(n2)[C@H]([C@@H](O)c2ccccc2)NC(=O)CNC(=O)c2nc(sc2COC)[C@H](C(C)C)NC(=O)c2nc1sc2C`, the MIC against Enterococcus faecium is 32 µg/mL (≈ 25.5 µM); in the assay on Streptococcus pyogenes, 8 µg/mL (≈ 6.37 µM); against Enterococcus faecalis, 8 µg/mL (≈ 6.37 µM); in the assay on Staphylococcus aureus [1], 8 µg/mL (≈ 6.37 µM). Moreover, the result in the assay with Streptococcus pneumoniae was Active. Also, the result in the assay on Staphylococcus aureus [2] was inactive.

Regarding `CNC(=O)C[C@@H]1NC(=O)c2csc(n2)-c2ccc(-c3nc(NC(=O)NCCC(=O)O)cs3)nc2-c2csc(n2)-c2csc(n2)[C@H]([C@@H](O)c2ccccc2)NC(=O)CNC(=O)c2nc(sc2COC)[C@H](C(C)C)NC(=O)c2nc1sc2C`, the minimal inhibitory concentration (MIC) is 2 µg/mL (≈ 1.65 µM) with Enterococcus faecium; 8 µg/mL (≈ 6.6 µM) with Streptococcus pyogenes; 1 µg/mL (≈ 0.825 µM) in the assay on Enterococcus faecalis; 1 µg/mL (≈ 0.825 µM) in the assay with Staphylococcus aureus [1]; greater than 32 µg/mL with Staphylococcus aureus [2]. Also, the result with Streptococcus pneumoniae was Active.

Consider `CNC(=O)C[C@@H]1NC(=O)c2csc(n2)-c2ccc(-c3nc(C4=N[C@H](C(=O)N5CCC[C@H]5C(N)=O)CO4)cs3)nc2-c2csc(n2)-c2csc(n2)[C@H]([C@@H](O)c2ccccc2)NC(=O)CNC(=O)c2nc(sc2COC)[C@H](C(C)C)NC(=O)c2nc1sc2C`, for which the minimal inhibitory concentration (MIC) came to 0.25 µg/mL (≈ 0.194 µM) in the assay on Enterococcus faecium, 1 µg/mL (≈ 0.775 µM) in the assay on Streptococcus pyogenes, 0.5 µg/mL (≈ 0.387 µM) against Enterococcus faecalis and 0.25 µg/mL (≈ 0.194 µM) in the assay with Staphylococcus aureus [1]. In addition, in the assay on Streptococcus pneumoniae, the result was Active.

In the case of `CNC(=O)C[C@@H]1NC(=O)c2csc(n2)-c2ccc(-c3nc(NC(=O)[C@H]4CC[C@@H](C(=O)O)C4)cs3)nc2-c2csc(n2)-c2csc(n2)[C@H]([C@@H](O)c2ccccc2)NC(=O)CNC(=O)c2nc(sc2COC)[C@H](C(C)C)NC(=O)c2nc1sc2C`, the MIC against Enterococcus faecium stood at 0.25 µg/mL (≈ 0.202 µM); against Streptococcus pyogenes it was 4 µg/mL (≈ 3.23 µM); against Enterococcus faecalis it was 0.25 µg/mL (≈ 0.202 µM); in the assay on Staphylococcus aureus [1], 0.25 µg/mL (≈ 0.202 µM). Besides, the outcome in the assay with Streptococcus pneumoniae was Active.

For the compound `CNC(=O)C[C@@H]1NC(=O)c2csc(n2)-c2ccc(-c3nc(NC(=O)C45CCC(C(=O)O)(CC4)CC5)cs3)nc2-c2csc(n2)-c2csc(n2)[C@H]([C@@H](O)c2ccccc2)NC(=O)CNC(=O)c2nc(sc2COC)[C@H](C(C)C)NC(=O)c2nc1sc2C`, the MIC against Enterococcus faecium turned out to be 0.25 µg/mL (≈ 0.196 µM); against Streptococcus pyogenes it was 4 µg/mL (≈ 3.13 µM); in the assay on Enterococcus faecalis, 0.125 µg/mL (≈ 0.0979 µM); in the assay on Staphylococcus aureus [1], 0.25 µg/mL (≈ 0.196 µM). Also, in the assay with Streptococcus pneumoniae, the outcome was Active.

As for `CNC(=O)C[C@@H]1NC(=O)c2csc(n2)-c2ccc(-c3nc(NC(=O)O[C@H]4CC[C@@H](C(=O)O)CC4)cs3)nc2-c2csc(n2)-c2csc(n2)[C@H]([C@@H](O)c2ccccc2)NC(=O)CNC(=O)c2nc(sc2COC)[C@H](C(C)C)NC(=O)c2nc1sc2C`, the MIC in the assay with Enterococcus faecium stood at 0.125 µg/mL (≈ 0.0987 µM); in the assay on Streptococcus pyogenes, 1 µg/mL (≈ 0.79 µM); in the assay on Enterococcus faecalis it was 0.125 µg/mL (≈ 0.0987 µM); against Staphylococcus aureus [1] it was 0.125 µg/mL (≈ 0.0987 µM). The result in the assay with Streptococcus pneumoniae was Active.

Consider `CNC(=O)C[C@@H]1NC(=O)c2csc(n2)-c2ccc(-c3nc(NC(=O)[C@H]4CC[C@@H]4C(=O)O)cs3)nc2-c2csc(n2)-c2csc(n2)[C@H]([C@@H](O)c2ccccc2)NC(=O)CNC(=O)c2nc(sc2COC)[C@H](C(C)C)NC(=O)c2nc1sc2C`, for which the minimum inhibitory concentration (MIC) stood at 0.5 µg/mL (≈ 0.409 µM) with Enterococcus faecium, 4 µg/mL (≈ 3.27 µM) against Streptococcus pyogenes, 0.25 µg/mL (≈ 0.205 µM) with Enterococcus faecalis and 0.25 µg/mL (≈ 0.205 µM) against Staphylococcus aureus [1]. The outcome in the assay with Streptococcus pneumoniae was Active.

With `CNC(=O)C[C@@H]1NC(=O)c2csc(n2)-c2ccc(-c3nc(NC(=O)c4ccc(C(=O)O)cc4)cs3)nc2-c2csc(n2)-c2csc(n2)[C@H]([C@@H](O)c2ccccc2)NC(=O)CNC(=O)c2nc(sc2COC)[C@H](C(C)C)NC(=O)c2nc1sc2C`, the MIC in the assay on Enterococcus faecium was 0.125 µg/mL (≈ 0.1 µM); with Streptococcus pyogenes it was 4 µg/mL (≈ 3.21 µM); in the assay on Enterococcus faecalis, 0.125 µg/mL (≈ 0.1 µM); against Staphylococcus aureus [1] it was 0.125 µg/mL (≈ 0.1 µM). Further, the result in the assay with Streptococcus pneumoniae was Active.

Regarding `CNC(=O)C[C@@H]1NC(=O)c2csc(n2)-c2ccc(-c3nc(NC(=O)O[C@H]4C[C@@H](C(=O)O)C[C@@H]4N)cs3)nc2-c2csc(n2)-c2csc(n2)[C@H]([C@@H](O)c2ccccc2)NC(=O)CNC(=O)c2nc(sc2COC)[C@H](C(C)C)NC(=O)c2nc1sc2C`, the MIC worked out at 4 µg/mL (≈ 3.16 µM) in the assay with Enterococcus faecium, 2 µg/mL (≈ 1.58 µM) against Streptococcus pyogenes, 1 µg/mL (≈ 0.789 µM) in the assay on Enterococcus faecalis and 2 µg/mL (≈ 1.58 µM) with Staphylococcus aureus [1]. Also, the outcome with Streptococcus pneumoniae was Active.

Consider `CNC(=O)C[C@@H]1NC(=O)c2csc(n2)-c2ccc(-c3nc(NC(=O)c4ccc(C(=O)O)nc4)cs3)nc2-c2csc(n2)-c2csc(n2)[C@H]([C@@H](O)c2ccccc2)NC(=O)CNC(=O)c2nc(sc2COC)[C@H](C(C)C)NC(=O)c2nc1sc2C`, for which the MIC against Enterococcus faecium was 8 µg/mL (≈ 6.42 µM); against Streptococcus pyogenes, greater than 32 µg/mL; in the assay on Enterococcus faecalis, 4 µg/mL (≈ 3.21 µM); against Staphylococcus aureus [1], 4 µg/mL (≈ 3.21 µM). Also, the outcome with Streptococcus pneumoniae was Active.
